Data: ChEMBL document CHEMBL1275323, “Synthesis and biological evaluation of 2-phenylthiazole-4-carboxamide derivatives as anticancer agents” (Eur J Med Chem, 2010)
≈ marks a conversion by molar mass, not a printed value.

Legend:
Assay type in all cases: functional, cell-based
[1] = tested on: HT-29; assay: Cytotoxicity against human HT-29 cells after 48 hrs by MTT assay; conditions: HT-29, 48 h
Summary of the method: (§1)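 Cells seeded at 8000–10,000 viable cells/well and left 48 h to attach, then exposed to a range of compound concentrations for a further 48–96 h, depending on the cell line's cycle. After a PBS wash, MTT was added and the formazan was dissolved in DMSO. Absorbance was read at 550 nm against 690 nm reference. IC50 was obtained by linear regression from two independent experiments in triplicate (mean ± SD). Methotrexate served as reference.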

[2] = tested on: T47D; assay: Cytotoxicity against human T47D cells after 48 hrs by MTT assay; summary of the method: as §1
[3] = tested on: Caco-2; assay: Cytotoxicity against human Caco-2 cells after 48 hrs by MTT assay; conditions: Caco-2, 48 h; summary of the method: as §1

Row | Compound | IC50 [1] | IC50 [2] | IC50 [3]
1 | O=C(Cc1ccccc1Cl)NCc1ccc(-c2nc(C(=O)N3CCCCC3)cs2)cc1 | 26.8 µg/mL (≈ 59 µM) | 24.3 µg/mL (≈ 53.4 µM) | 12.8 µg/mL (≈ 28.1 µM)
2 | O=C(Cc1cccc(Cl)c1)NCc1ccc(-c2nc(C(=O)N3CCCCC3)cs2)cc1 | 64.3 µg/mL (≈ 142 µM) | 37.6 µg/mL (≈ 82.9 µM) | 155 µg/mL (≈ 341 µM)
3 | O=C(Cc1ccc(Cl)cc1)NCc1ccc(-c2nc(C(=O)N3CCCCC3)cs2)cc1 | 5.37 µg/mL (≈ 11.8 µM) | 11.8 µg/mL (≈ 26 µM) | 89.9 µg/mL (≈ 198 µM)
4 | O=C(Cc1ccccc1F)NCc1ccc(-c2nc(C(=O)N3CCCCC3)cs2)cc1 | > 1000 µg/mL | 18.8 µg/mL (≈ 43 µM) | 18.1 µg/mL (≈ 41.4 µM)
5 | O=C(Cc1cccc(F)c1)NCc1ccc(-c2nc(C(=O)N3CCCCC3)cs2)cc1 | 9.84 µg/mL (≈ 22.5 µM) | 2.02 µg/mL (≈ 4.62 µM) | 4.32 µg/mL (≈ 9.87 µM)
6 | O=C(Cc1ccc(F)cc1)NCc1ccc(-c2nc(C(=O)N3CCCCC3)cs2)cc1 | 52 µg/mL (≈ 119 µM) | 14.2 µg/mL (≈ 32.4 µM) | 114 µg/mL (≈ 260 µM)
7 | O=C(Cc1ccc(Br)cc1)NCc1ccc(-c2nc(C(=O)N3CCCCC3)cs2)cc1 | 45.3 µg/mL (≈ 90.8 µM) | 29.5 µg/mL (≈ 59.1 µM) | 52 µg/mL (≈ 104 µM)
8 | COc1ccccc1CC(=O)NCc1ccc(-c2nc(C(=O)N3CCCCC3)cs2)cc1 | 4.46 µg/mL (≈ 9.92 µM) | 6.83 µg/mL (≈ 15.2 µM) | 28.1 µg/mL (≈ 62.4 µM)
9 | COc1cccc(CC(=O)NCc2ccc(-c3nc(C(=O)N4CCCCC4)cs3)cc2)c1 | 447 µg/mL (≈ 995 µM) | 40.3 µg/mL (≈ 89.6 µM) | 41.1 µg/mL (≈ 91.4 µM)
10 | COc1ccc(CC(=O)NCc2ccc(-c3nc(C(=O)N4CCCCC4)cs3)cc2)cc1 | > 1000 µg/mL | 21.6 µg/mL (≈ 48 µM) | 1.88 µg/mL (≈ 4.18 µM)
11 | CN(Cc1cnc2nc(N)nc(N)c2n1)c1ccc(C(=O)N[C@@H](CCC(=O)O)C(=O)O)cc1 [METHOTREXATE] | 0.23 µg/mL (≈ 0.506 µM) | 0.16 µg/mL (≈ 0.352 µM) | 0.32 µg/mL (≈ 0.704 µM)
